Laboratory results taken from ChEMBL document CHEMBL3244377, “Synthesis and biochemical evaluation of nucleosides of naphthoquinone heterocycles” (J Med Chem, 1977).
Activity calls are given as the source filed them. The calls are words filed in the database; no cut-off is given here.

Experiments:
Human rhinovirus A13 = experiment: Antiviral activity against Rhinovirus 13 by tissue culture assay; assay type: functional
[1] = target: T1, Hypoxanthine-guanine phosphoribosyltransferase (Mus musculus) (UniProt P00493); experiment: Inhibition of hypoxanthine phosphoribosyltransferase in mouse Ehrlich ascites tumor cells assessed as decrease in purine nucleotide biosynthesis using [14C]hypoxanthine as substrate at 100 uM incubated for 20 mins followed by substrate addition for 60 mins by thin layer chromatography
T1 sequence (whole entry): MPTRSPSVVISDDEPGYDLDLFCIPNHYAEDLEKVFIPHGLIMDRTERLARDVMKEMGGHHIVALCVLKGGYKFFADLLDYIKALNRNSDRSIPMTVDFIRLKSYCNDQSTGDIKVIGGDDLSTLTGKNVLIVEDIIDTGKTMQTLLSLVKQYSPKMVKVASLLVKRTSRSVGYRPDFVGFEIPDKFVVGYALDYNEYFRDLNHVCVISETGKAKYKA
Outline: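 Ehrlich ascites tumor cell suspensions were preincubated 20 min with compound at 100 μM. [14C]Hypoxanthine was then added at 100 μM for a further 60 min. Cells were disrupted, and adenine and guanine nucleotides were resolved by TLC. Radioactivity in individual nucleotides of treated cells was compared with untreated cells to derive apparent purine-metabolism enzyme rates and their inhibition.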

Human alphaherpesvirus 1 = experiment: Antiviral activity against Herpes simplex virus 1 by tissue culture assay; assay type: functional, organism-based
Human respirovirus 3 = experiment: Antiviral activity against Parainfluenza virus 3 by tissue culture assay; assay type: functional, organism-based

| inhibition [1] | SMILES | Activity (Human rhinovirus A13) | Activity (Human alphaherpesvirus 1) | Activity (Human respirovirus 3) |
| --- | --- | --- | --- | --- |
| 1% | O=C1c2ccccc2C(=O)c2[nH]nnc21 | inactive | inactive | inactive |
| 5% | O=C1c2ccccc2C(=O)c2[nH]ncc21 | inactive | inactive | inactive |
| 82% | O=C1c2ccccc2C(=O)c2[nH]cnc21 | inactive | inactive | inactive |

The next lines start with the compound.

| SMILES | inhibition [1] | Activity (Human rhinovirus A13) | Activity (Human alphaherpesvirus 1) | Activity (Human respirovirus 3) |
| --- | --- | --- | --- | --- |
| O=C1c2ccccc2C(=O)c2nn([C@@H]3O[C@H](CO)[C@@H](O)[C@H]3O)nc21 | 72% | inactive | inactive | inactive |
| O=C1c2ccccc2C(=O)c2c1ncn2[C@@H]1O[C@H](CO)[C@@H](O)[C@H]1O | 68% | inactive | inactive | inactive |
| O=C1c2ccccc2C(=O)c2nn([C@@H]3O[C@H](CO)[C@@H](O)[C@H]3O)cc21 | 0% | inactive | inactive | inactive |
